# Bioassay records from PubChem.
# A selection: hits, their analogues and other compounds. The true share with any hit is near 3.2%.
# DAX1 inh-1 – DAX1 (NR0B1) inhibitors on StAR promoter, primary screen, cell-based, luminescence, SF-1 (NR5A1), full-length DAX-1 | 370,000 compounds, 1.1% hits | inhibition, % at 6.8 µM | HEK293T StAR-luciferase reporter, SF-1/DAX-1 repression relief;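 active = inhibition above the mean over all tested compounds plus 3 SD, cut at about 3.6% in these data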;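 also: higher inhibition means more luminescence from relief of DAX-1 repression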
# NR2E3 ag-1 – inhibitors of NR2E3-RetCOR corepressor binding, primary screen, NR2E3 agonist project, biochemical, TR-FRET, GST-NR2E3, biotin-RetCOR; Photoreceptor-specific nuclear receptor (Homo sapiens), Q9Y5X4; 1536-well; inhibition of corepressor binding, % at 4.78 µM; 320,000 compounds, 0.12% hits; AID 2300, 2010;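 active = percent inhibition above the cutoff of mean plus 3 SD of all tested compounds, set per screening campaign, cut at about 20% in these data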
#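 System: GST-tagged NR2E3 plus biotinylated RetCOR corepressor; Amount: 1.35 nM GST-tagged NR2E3 final; Dosing: single nominal compound dose of 4.8 µM; Schedule: 5 h incubation at 4 °C; Technique: TR-FRET with europium anti-GST and streptavidin-D2, 340 nm excitation; Controls: biotin wells as high control, 0.6% DMSO wells as low control.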
# DAX1 inh-2 – DAX1 (NR0B1) inhibitors, primary screen, cell-based, HEK293, Gal4-DAX1, luciferase luminescence; Nuclear receptor subfamily 0 group B member 1 (Homo sapiens), P51843; HEK293 Gal4-DAX1 luciferase reporter; inhibition, % at 6.75 µM; 340,000 compounds, 0.99% hits; AID 504766, 2011;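 active = inhibition above the mean over all tested compounds plus 3 SD, cut at about 4.2% in these data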;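 also: inhibition shows as a rise in luminescence from relieved DAX1 repression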
# Target sequence (P51843 207-470 limits assumed): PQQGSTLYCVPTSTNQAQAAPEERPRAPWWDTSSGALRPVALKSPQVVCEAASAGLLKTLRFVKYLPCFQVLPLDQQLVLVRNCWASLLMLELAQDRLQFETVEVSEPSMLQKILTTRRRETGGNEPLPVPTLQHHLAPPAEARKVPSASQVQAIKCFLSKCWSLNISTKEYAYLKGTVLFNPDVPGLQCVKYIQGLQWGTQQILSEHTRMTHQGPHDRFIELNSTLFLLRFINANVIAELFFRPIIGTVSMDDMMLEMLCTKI
# NR2E3 ag-2 – NR2E3 agonists in two-hybrid cells, primary screen, cell-based, luminescence, CHO-S, Gal4-NCOR/VP16-NR2E3 | Photoreceptor-specific nuclear receptor (Homo sapiens), Q9Y5X4 | luciferase | inhibition of corepressor binding, % at 3.98 µM | 360,000 compounds, 0.35% hits | AID 602229, 2012;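 active = inhibition above the mean of all tested compounds plus 3 SD, cut at about 70% in these data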;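 also: higher means lower luciferase signal from less NR2E3 corepressor binding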
# SMARCA2 activ – SMARCA2 (BRM) function activators, primary screen, cell-based, luminescence, high throughput | activation, % at 9.1 µM | MG213 cells, MMTV-luciferase reporter, dexamethasone, overnight | 370,000 compounds, 1% hits; in the data active = activation above about 7.8%
# JMJD2C inh – inhibitors of GASC-1 histone demethylase, primary screen, biochemical, fluorescence, DELFIA europium; GST-JMJD2C(1-420) H3K9me3 demethylation; Lysine-specific demethylase 4C (Homo sapiens), Q9H3R0; 330,000 compounds, 0.069% hits; inhibition, % at 2.35 µM;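 active = more than half of a compound's replicate wells show inhibition beyond 50%, single wells judged on their own value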;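 also: signal counts dimethyl H3K9 product captured on neutravidin plate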
# Target sequence (Q9H3R0 1-420 limits assumed): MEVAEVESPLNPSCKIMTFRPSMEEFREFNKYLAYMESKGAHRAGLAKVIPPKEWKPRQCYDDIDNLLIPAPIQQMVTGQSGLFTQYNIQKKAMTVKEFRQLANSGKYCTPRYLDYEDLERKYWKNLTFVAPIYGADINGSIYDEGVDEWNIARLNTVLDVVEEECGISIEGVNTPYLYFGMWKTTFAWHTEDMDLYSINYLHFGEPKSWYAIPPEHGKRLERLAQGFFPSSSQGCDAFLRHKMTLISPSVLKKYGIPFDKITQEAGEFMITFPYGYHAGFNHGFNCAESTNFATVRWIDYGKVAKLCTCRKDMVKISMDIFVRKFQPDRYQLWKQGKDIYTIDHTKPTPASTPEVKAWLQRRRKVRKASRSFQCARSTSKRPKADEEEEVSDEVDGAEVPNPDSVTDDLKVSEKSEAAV
# NR2E3 ag confirm – NR2E3 agonist confirmation in cells, cell-based, luminescence, CHO-S two-hybrid. shares compounds with NR2E3 ag-2. CHO-S mammalian two-hybrid NR2E3-NCOR, luciferase luminescence. inhibition, % at 3.98 µM. 2,300 compounds, 51% hits. AID 624378, 2012;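 active = average inhibition above a cutoff equal to the mean inhibition of all tested compounds plus one SD, cut at about 70% in these data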
# GAL4-VP16 luc – GAL4-VP16 reporter modulators, confirmation, counter-screen for NR2E3 agonist project, cell-based, luminescence, CHO-S, high throughput. CHO-S GAL4-VP16 luciferase reporter. shares compounds with NR2E3 ag-2. inhibition, % at 3.98 µM. 2,300 compounds, 29% hits;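 active = mean inhibition above a cutoff equal to the average over all tested compounds plus one standard deviation, cut at about 70% in these data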;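 also: luciferase from a UAS reporter driven by GAL4-VP16 transactivation; higher means less reporter light so more repression of VP16 activity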
# A number is an active result; - = inactive; . = no result shown.
SMILES,DAX1 inh-1,NR2E3 ag-1,DAX1 inh-2,NR2E3 ag-2,SMARCA2 activ,JMJD2C inh,NR2E3 ag confirm,GAL4-VP16 luc
O=c1cc(N2CCN(c3cccc(Cl)c3)CC2)[nH]c(=O)n1C1CCCCC1,-,-,-,-,-,-,93,-
CC1CCCCC1Nc1ncnc2sccc12 (stereo not given),-,-,-,-,-,-,-,-
CCN(CC)CCSc1nc2c([nH]1)c(=S)n(C)c(=O)n2C,-,.,-,-,-,.,.,.
Cc1cccc(N(C(=O)c2csnn2)C(C(=O)NC2CCCCC2)c2ccncc2)c1 (stereo not given),-,-,-,-,-,-,.,.
COc1cc(SC)ccc1C(=O)Nc1ccccc1,-,-,-,-,-,-,.,.
COc1ccc(CCNC(=O)Cc2ccc(OCc3ccccc3)c(OC)c2[N+](=O)[O-])cc1OCc1ccccc1,-,-,-,101,-,-,88,73
O=[N+]([O-])c1cccc(NCCCN2CCC(C(O)(c3ccccc3)c3ccccc3)CC2)c1,-,.,.,.,-,.,.,.
COc1ccc(O)c(/C=N/Nc2nc(Nc3ccccc3)nc(-n3nc(C)cc3C)n2)c1,-,-,-,96,-,-,-,-
O=C(CSc1nnnn1-c1ccc(O)cc1)Nc1ccc(N2CCOCC2)c(Cl)c1,-,-,-,98,-,-,98,-
CCC(Sc1nc(C)cc(=O)[nH]1)C(=O)Nc1sc2c(c1C#N)CCCC2 (stereo not given),-,-,-,88,-,-,76,-
CC(=O)c1c(C)[nH]c(C(=O)OCCCCN2C(=O)c3ccccc3C2=O)c1C,-,-,-,89,-,-,96,88
COc1ccc(S[C@]2(C(=O)N3CCOCC3)CC(=O)N(P(=O)(OC)OC)[C@@H]2c2ccc(OC)cc2)cc1,-,.,.,.,-,.,.,.
COc1ccc(CCNc2ncnc3sc(C)cc23)cc1OC,-,.,-,88,-,-,99,92
Nc1nc(Cl)cc(N2CCC(c3cc(-c4ccc(Cl)cc4)n[nH]3)CC2)n1,-,-,-,91,-,-,98,73
Cc1cc(C)c(C)c(S(=O)(=O)N2CCN(c3ncnc4ccccc34)CC2)c1C,-,-,-,-,-,-,89,-
Cc1ccc(C)c(NC(=O)CNS(=O)(=O)c2ccc3[nH]c(=O)oc3c2)c1,-,.,.,.,-,.,.,.
CC(=O)N1CCc2cc(S(=O)(=O)NCc3ccc(C)cc3)ccc21,-,-,-,-,-,-,-,-
CC(C)OC(=O)C(=O)NNc1ccccc1,-,-,-,-,-,-,-,-
O=C(c1cc2sccc2n1Cc1ccc(F)cc1)N1CCN(c2nc3ccccc3s2)CC1,-,-,-,74,-,-,92,-
O=C(O)C1CC=CCC1C(=O)Nc1ccccc1C(=O)N1CCN(c2ccc(Cl)cc2)CC1 (stereo not given),-,-,.,-,-,-,.,.
Cc1ccccc1NC(=O)c1cc2ccccn2n1,-,-,-,-,-,-,.,.
CNc1nc(NCc2ccc(C)cc2C)c2sccc2n1,-,.,.,-,-,.,-,-
COc1ccc(S(=O)(=O)N2CCCCC2)cc1NC(=S)Nc1ccccc1,-,-,-,91,-,-,86,-
COc1ccc2oc(C(=O)OCC(=O)N3CCN(S(=O)(=O)c4ccccc4)CC3)c(C)c2c1,-,-,-,-,-,-,90,71
CCN(CC)c1ccc(/C=C(\C#N)c2ccccn2)cc1,.,-,-,-,.,-,.,.
SMILES,DAX1 inh-1,NR2E3 ag-1,DAX1 inh-2,NR2E3 ag-2,SMARCA2 activ,JMJD2C inh,NR2E3 ag confirm,GAL4-VP16 luc
CN(C)C(=S)N=c1ssc(=S)n1Cc1ccccc1,-,.,-,90,-,.,-,-
COc1ccc(CCNC(=O)/C=C/c2ccc3ccccc3n2)cc1OC,-,-,-,-,-,-,-,-
CN(C)S(=O)(=O)c1ccc(NC(=O)N2CCN(c3cccc(C(F)(F)F)c3)CC2)cc1,-,-,-,-,-,-,80.0,-
COc1cc(/C=N/Nc2nc(Nc3ccccc3)nc(-n3nc(C)cc3C)n2)cc(OC)c1OC,-,-,-,-,-,-,-,-
Cc1cc(C)c(O)c(-c2cc(C(=O)Nc3cccnc3)[nH]n2)c1,-,-,-,-,-,-,.,.
CCCC[C@H]1C2CC(OC(=O)Nc3ccccc3C)C(C2)[C@H]2CCCCN21 (stereo not given in full),-,.,.,.,-,.,.,.
CC1C/C(=N\NC(=S)NCc2ccccc2)CC(C)(C)C1 (stereo not given),-,-,-,-,-,-,-,-
CCCCSc1nc2c([nH]1)c(=S)n(C)c(=O)n2C,-,.,-,-,-,.,-,-
Cc1ccc(NC(=O)c2sc3ncn(CC(=O)N4CCN(c5ccccn5)CC4)c(=O)c3c2C)cc1F,-,-,-,76,-,-,-,-
O=C(NCc1ccncc1)c1ccc(-c2ccc(F)c(F)c2)c2ccoc12,-,.,.,84,-,.,96,82
COc1ccc2oc(C(=O)NCc3cc(OC)c(OC)cc3OC)c(C)c2c1,-,-,-,75,-,-,-,-
COc1ccccc1C(=O)N(CCC1CCCN1C)c1nc2ccccc2s1 (stereo not given),-,-,-,-,-,-,-,-
COC(=O)[C@@]12CCCCC3=C1N(CCC3)C(=O)[C@H]2CC(=O)NCCc1ccccc1OC,-,.,.,.,-,.,.,.
Cc1ccc(C)c(NS(=O)(=O)c2ccc(-c3cnc(C4CC4)o3)cc2)c1,-,-,-,80,-,-,-,-
CCN(CC)S(=O)(=O)c1cccc(NC(=O)Nc2cccc(C(F)(F)F)c2)c1,-,-,-,75,-,-,-,-
O=C(Cn1cnc2ccccc21)Nc1ccc2c(c1)OCCCO2,-,-,-,-,-,-,-,-
CC(C)(C)NCC(=Cc1ccccc1)C(=O)c1ccccc1,-,.,-,87,-,.,83,-
C=CCN1C(=O)[C@@H](CC(=O)N2CCSCC2)[C@]2(C(=O)OC)CCCCC=C12,-,.,.,.,-,.,.,.
